Compound activity as filed in PubChem.
MC4R antag cAMP – human MC4R antagonism in cAMP assay; 360,000 tested, 0.48% active; AID 540295; MC4R-expressing cells, MTII-stimulated cAMP, LANCE TR-FRET; inhibition, % at 6.5 µM;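 active means inhibition above its plate's cutoff, the mean of tested wells on that plate plus 3 SD, cut at about 29% in these data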
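material = U2OS cells stably expressing human melanocortin 4 receptor (MC4R) | also added = Melanotan II challenge | dosing = single nominal compound dose of 6.5 µM | detection = TR-FRET with Eu-cAMP and labeled anti-cAMP, 671 nm | replication = singlicate | timing = compound 30 min, challenge 1 h, detection 1 h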
Myeloid diff MLP – promotes myeloid progenitor differentiation. AID 624256. ER-HoxA9 myeloid progenitors, lysozyme-GFP differentiation, flow cytometry. calls only at 10 µM. 360,000 tested, 1% active;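 active means normalized GFP-positive differentiation at or above the plate's own cutoff, the solvent-only control mean plus 3 SD; inconclusive means no clear call, values can overlap the other calls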;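 further: cells exposed to compound for four days before flow analysis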
Exocytosis inh – lytic granule exocytosis inhibition. 360,000 tested, 0.66% active. TALL-104 LAMP-1 surface exposure, flow cytometry; cells stimulated with thapsigargin and PMA. inhibition, % at 10 µM;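 active means inhibition above about 55%, limit read from the data; inconclusive means no clear call, values can overlap the other calls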
EBI2 antag – EBI2 (human) antagonism; EBI2 beta-arrestin recruitment, luminescence, 7a,25-OHC stimulated; inhibition, % at 5 µM; 360,000 tested, 0.81% active; AID 651636; in the data active means inhibition above about 38%;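 further: enzyme fragment complementation signal reports receptor beta-arrestin coupling in cells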
MC4R barr agon – activates human MC4R beta-arrestin recruitment; U2OS MC4R beta-arrestin complementation, luminescence; percent of melanotan II response, DMSO zero; activation, % at 8.9 µM; 360,000 tested, 0.98% active; AID 540308;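 active means activation above a per-plate cutoff, the mean activation of sample wells on that plate plus 3 SD, cut at about 8% in these data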
MC4R barr ag – human MC4R beta-arrestin agonism confirmation; shares compounds with MC4R barr agon; U2OS MC4R beta-arrestin recruitment, luminescence; scaled DMSO 0%, Melanotan II 100%; activation, % at 8.9 µM; 2,400 tested, 31% active; AID 602192;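 active means mean activation across replicates above the hit cutoff set in the earlier primary screen, cut at about 8% in these data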
MOR DOR agonist – activates mu-delta opioid heterodimer, MC4R agonist counter-screen. shares compounds with MC4R barr agon. U2OS PathHunter beta-arrestin, beta-gal luminescence; percent of deltorphin B response, DMSO zero. activation, % at 9.2 µM. 2,400 tested, 5.8% active. AID 602194;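 active means mean activation across replicates exceeds the hit threshold derived in the earlier primary screen, cut at about 18% in these data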
Target sequence (P35372 whole entry, looked up): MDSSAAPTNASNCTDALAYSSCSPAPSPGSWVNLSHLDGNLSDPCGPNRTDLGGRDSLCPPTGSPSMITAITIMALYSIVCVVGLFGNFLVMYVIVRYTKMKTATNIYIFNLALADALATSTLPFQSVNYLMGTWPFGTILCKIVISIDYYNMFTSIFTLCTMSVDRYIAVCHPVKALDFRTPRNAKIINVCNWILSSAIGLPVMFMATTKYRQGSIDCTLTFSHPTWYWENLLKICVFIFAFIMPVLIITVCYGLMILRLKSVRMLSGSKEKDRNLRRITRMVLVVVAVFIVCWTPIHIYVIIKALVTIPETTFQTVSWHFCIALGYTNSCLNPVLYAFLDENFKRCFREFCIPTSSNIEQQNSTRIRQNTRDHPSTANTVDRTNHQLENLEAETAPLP
Target sequence (P41143 whole entry, looked up): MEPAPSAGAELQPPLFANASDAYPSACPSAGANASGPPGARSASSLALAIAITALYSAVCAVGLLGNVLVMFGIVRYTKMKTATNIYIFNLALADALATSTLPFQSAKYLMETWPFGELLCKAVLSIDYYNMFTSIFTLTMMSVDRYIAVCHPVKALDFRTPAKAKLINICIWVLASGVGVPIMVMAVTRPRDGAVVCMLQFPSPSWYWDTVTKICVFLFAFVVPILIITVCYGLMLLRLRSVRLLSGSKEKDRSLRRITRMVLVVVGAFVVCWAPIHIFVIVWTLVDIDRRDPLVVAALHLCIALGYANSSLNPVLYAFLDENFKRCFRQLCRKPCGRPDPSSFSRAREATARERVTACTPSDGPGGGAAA
Large screens that a line does not name were inactive (follow-up assays come after a bar, where shown). Sampled rows, rich in hits. Any-hit rate of the full collection: about 3.7%.

Cc1ccc(S(=O)(=O)N2CCN(C(=O)C3CCN(C(=O)c4ccccc4C)CC3)CC2)cc1C	none
COc1ccccc1-c1cc(C(=O)Nc2cc(C)nn2-c2ccccc2)no1	Myeloid diff MLP inconclusive, MC4R barr agon 9.9 | MC4R barr ag inactive | MOR DOR agonist inactive
Cc1nc2ccccc2c2oc(C(=O)Nc3ccc(C(C)C)cc3)cc12	MC4R barr agon 27 | MC4R barr ag 9.2 | MOR DOR agonist inactive
Cc1ccc(S(N)(=O)=O)cc1NC(=O)c1ccc2c3c(cccc13)CC2	none
O=C(COC(=O)/C=C/c1ccccc1)NC(=O)NCc1ccccc1	none
COC(=O)c1ccc2c(=O)n(Cc3ccco3)c(SCC(=O)Nc3cc(C)on3)nc2c1	none
COc1ccc(CNC(=O)Cc2c(C(=O)O)[nH]c3ccccc23)cc1	none
COC(=O)C1=C(C)N(Cc2ccccc2)C(=NCc2ccccc2)N[C@H]1c1cccc(F)c1	MC4R barr agon 9.6 | MC4R barr ag 11 | MOR DOR agonist inactive
CCOc1ccc(NC(=O)CSCC(=O)O)cc1	none
NC(=S)N/N=C/c1ccccc1OCCSc1ccc(Cl)cc1	MC4R barr agon 11.1 | MC4R barr ag inactive | MOR DOR agonist inactive
O=C(OCC(=O)N(Cc1ccccc1)Cc1ccccc1)c1cccc(O)c1	MC4R barr agon 9.7 | MC4R barr ag inactive | MOR DOR agonist inactive
COc1ccc(CN2CC[C@@H]3CN(C(C)=O)[C@H](c4ccccc4Br)C[C@@H]32)cc1	none (no result: MC4R antag cAMP, MC4R barr agon)
Cc1ccc(SCC(=O)Nc2ccc(C(=O)Nc3ccc(O)cc3)cc2)cc1	MC4R barr agon 11 | MC4R barr ag inactive | MOR DOR agonist inactive
O=C(CNC(=O)c1ccc(Br)o1)Nc1cccc(-c2cnc3ccccc3n2)c1	MC4R barr agon 16.0 | MC4R barr ag inactive | MOR DOR agonist inactive
COc1cc(/C=N/NC(=O)c2cccnc2)ccc1OS(=O)(=O)c1ccc(F)cc1	none
C=CCn1c(=S)[nH]c2cc(C(=O)Nc3ccc(OC)c(OC)c3)ccc2c1=O	MC4R barr agon 10 | MC4R barr ag inactive | MOR DOR agonist inactive
Cc1cc(C(=O)Nc2sc3c(c2C#N)CCCCC3)cs1	MC4R barr agon 14 | MC4R barr ag inactive | MOR DOR agonist inactive
Cc1nc2ccc(F)cc2cc1C(=O)Nc1ccc(Cl)c(Cl)c1	MC4R barr agon 9.9 | MC4R barr ag inactive | MOR DOR agonist inactive
COc1ccc(-c2nc(NC(=O)c3n[nH]c(=O)c4ccccc34)sc2C)cc1	MC4R barr agon 14 | MC4R barr ag inactive | MOR DOR agonist inactive
CC1(C)CC(=O)C(C=Nc2cccnc2)=C(O)C1	none
O=C(CCN1C(=O)/C(=C/c2ccccc2F)SC1=S)N[C@@H](CO)Cc1ccccc1	Myeloid diff MLP inconclusive, MC4R barr agon 11.5 | MC4R barr ag inactive | MOR DOR agonist inactive
COc1cccc(/C=C2\SC(=S)N(CCC(=O)NCCc3ccc(O)cc3)C2=O)c1	MC4R barr agon 35.2 | MC4R barr ag inactive | MOR DOR agonist inactive
COc1ccc(OC)c(-c2cc(C(=O)NCc3ccc(Cl)cc3)no2)c1	MC4R barr agon 10 | MC4R barr ag inactive | MOR DOR agonist inactive
Cc1ccc(NC(=O)C2(C)Cc3ccccc3C(=O)O2)cc1 (centres undefined)	none
CCC(C)c1ccc(C2C3=C(Nc4nc(N)[nH]c(=O)c42)c2ccccc2C3=O)cc1 (centres undefined)	MC4R barr agon 10 | MC4R barr ag inactive | MOR DOR agonist inactive
COc1ccc(-c2csc3ncnc(Nc4ccc(O)cc4)c23)cc1	MC4R barr agon 14 | MC4R barr ag inactive | MOR DOR agonist inactive
Cc1cc(NC(=O)c2noc3c2CCCCC3)nn1Cc1ccc(Cl)cc1	MC4R barr agon 12 | MC4R barr ag inactive | MOR DOR agonist inactive
O=C(CC12CC3CC(CC(C3)C1)C2)NCO	none
CCCCOc1cc(C(=O)NCCN(CC)CC)c2ccccc2n1	none
Cc1cc(OCc2nnc(SC(C)C(=O)O)n2-c2ccccc2)ccc1Cl (centres undefined)	none
COc1ccccc1CNC(=O)CSc1nnc2c(n1)[nH]c1ccc(F)cc12	none
COc1ccc(C2/C(=C(/O)c3ccc(C)cc3)C(=O)C(=O)N2c2ccccn2)cc1OC (centres undefined)	none
COc1cccc(C2C(C(=O)Nc3ccccc3)=C(C)N=c3s/c(=C/c4ccc(OCC(=O)O)cc4)c(=O)n32)c1 (centres undefined)	none
Cc1ccc2c(COC(=O)c3ccccc3Br)cc(=O)oc2c1	MC4R barr agon 9.7 | MC4R barr ag inactive | MOR DOR agonist inactive
CN(C)c1cc[n+](/C(C(=S)Nc2ccc(SC(F)F)cc2)=C(/[O-])c2ccccc2)cc1	none
CC(C)(C)C1CCC(C(=O)Nc2ccccc2)CC1 (centres undefined)	MC4R barr agon 10 | MC4R barr ag inactive | MOR DOR agonist inactive
COc1ccccc1-c1cc(C(=O)Nc2cc(C)n(Cc3ccc(Cl)cc3)n2)no1	EBI2 antag 52, MC4R barr agon 21 | MC4R barr ag 15 | MOR DOR agonist inactive
COc1ccc(Cn2c(C)c(C)c(C#N)c2NC(=O)Nc2cccc(Cl)c2)cc1	MC4R barr agon 20.9 | MC4R barr ag inactive | MOR DOR agonist inactive
COc1ccc(C2=CC(=O)C[C@H](c3ccc(OC)c(OC)c3)C2)cc1	none
Cc1cc(OCC(=O)C(C)(C)C)c2c(C)c(C)c(=O)oc2c1	MC4R barr agon 15 | MC4R barr ag inactive | MOR DOR agonist inactive
O=C(Cn1cc(C(F)(F)F)ccc1=O)N/N=C/c1ccc(Cl)c(Cl)c1	MC4R barr agon 13 | MC4R barr ag inactive | MOR DOR agonist inactive
O=C(Nc1ccccc1)c1cc2ccccc2c(=O)s1	MC4R barr agon 13 | MC4R barr ag inactive | MOR DOR agonist inactive
CC(C)[C@H](NC(=O)c1ccco1)C(=O)Nc1ccc(N2CCCCCC2)cc1	none
CCOc1ccccc1NC(=O)COC(=O)CN(C)S(=O)(=O)c1ccc(C)cc1	none
CCSc1nnc(NC(=O)c2csc(C)c2)s1	none
Nc1ccc(S(=O)(=O)Nc2nccc(/C=C/c3ccc(Cl)cc3)n2)cc1	MC4R barr agon 21 | MC4R barr ag inactive | MOR DOR agonist inactive
O=C(c1ccccc1)c1ccc(O)c(O)c1O	none
CCOC(=O)[C@]12CCC=C1N(Cc1cccc3ccccc13)C(=O)[C@H](CC(=O)NCCCCc1ccccc1)C2	none (no result: MC4R antag cAMP, MC4R barr agon)
Cc1cc(S(=O)(=O)N2CCOCC2)ccc1OCC(=O)Nc1ccc(F)c(Cl)c1	MC4R barr agon 16 | MC4R barr ag inactive | MOR DOR agonist inactive
Cc1ccc(Cl)cc1N1CCN(S(=O)(=O)c2ccc3[nH]c(=O)ccc3c2)CC1	MC4R barr agon 10 | MC4R barr ag 11 | MOR DOR agonist inactive
Cc1ccc(C(=O)Nc2ccccc2N2CCCC2)s1	none
COc1cc(NC(=O)CSc2nc3ccccc3c(=O)n2C)ccc1NC(=O)c1ccco1	MC4R barr agon 14 | MC4R barr ag inactive | MOR DOR agonist inactive
